Legend:
Format in all cases: functional
MDA-MB-468 = test: Growth inhibition of human MDA-MB-468 cells after 48 hrs by sulforhodamine B assay; conditions: MDA-MB-468, 48 h
Procedure, shortened: (§1)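 NCI 60-line panel, five concentrations (0.01–100 µM) from DMSO stock diluted in medium with gentamicin. Cells were plated 24 h before dosing, with time-zero plates fixed at drug addition, then exposed 48 h at 37 °C, 5% CO₂. Adherent cells were fixed with cold TCA (10% final) and suspension cells with 16% TCA. Staining used 0.4% SRB, solubilised in 10 mM Tris and read at 515 nm. GI₅₀ was taken from log concentration–% growth curves.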

[1] = Cytotoxicity against human melanoma cells after 48 hrs by sulforhodamine B assay; conditions: Melanoma cell; for CC50: read-out: LC50 (the source's name)
Procedure, shortened: (§2)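 NCI five-dose screen: about 60 human tumour lines grouped into nine subpanels were plated and incubated 24 h before dosing. Compounds went in as DMSO stock and were diluted in medium to five final concentrations (0.01–100 µM). Exposure was 48 h continuous at 37 °C, 5% CO₂, followed by TCA fixation and SRB staining read at 515 nm. Per-line GI₅₀, TGI and LC₅₀ came from log concentration–% growth curves, averaged per subpanel as MG-MID.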

BT-549 = test: Growth inhibition of human BT549 cells after 48 hrs by sulforhodamine B assay; conditions: BT-549, 48 h; procedure, shortened: as §1
T47D = test: Growth inhibition of human T47D cells after 48 hrs by sulforhodamine B assay
Procedure, shortened: (§3)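 Adherent lines plated and held 24 h at 37 °C, 5% CO2, 100% humidity; time-zero plates TCA-fixed at drug addition. Drugs from DMSO stocks were made into five concentrations by 10-fold or half-log serial dilution and applied for 48 h continuous exposure. Cells were fixed with cold TCA (10% final) for 60 min at 4 °C, then stained with 0.4% SRB in 1% acetic acid for 10 min. Dye was solubilized in 10 mM Tris base and read at 515 nm. GI50 was taken from log concentration–growth curves.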

HOP-62 = test: Growth inhibition of human HOP62 cells after 48 hrs by sulforhodamine B assay; conditions: HOP-62, 48 h; procedure, shortened: as §1
NCI/ADR-RES = test: Growth inhibition of human NCI/ADR-RES cells after 48 hrs by sulforhodamine B assay; procedure, shortened: as §1
[2] = Cytotoxicity against human ovarian cancer cells after 48 hrs by sulforhodamine B assay; conditions: Cancer cell lines; procedure, shortened: as §2
SNB-19 = test: Growth inhibition of human SNB19 cells after 48 hrs by sulforhodamine B assay; conditions: SNB-19, 48 h; procedure, shortened: as §3
A498 = test: Growth inhibition of human A498 cells after 48 hrs by sulforhodamine B assay; conditions: A498, 48 h; procedure, shortened: as §1
EKVX = test: Growth inhibition of human EKVX cells after 48 hrs by sulforhodamine B assay; procedure, shortened: as §1
OVCAR-5 = test: Growth inhibition of human OVCAR5 cells after 48 hrs by sulforhodamine B assay; conditions: OVCAR-5, 48 h; procedure, shortened: as §1
HT-29 = test: Growth inhibition of human HT-29 cells after 48 hrs by sulforhodamine B assay; conditions: HT-29, 48 h; procedure, shortened: as §1
UO-31 = test: Growth inhibition of human UO31 cells after 48 hrs by sulforhodamine B assay; conditions: UO-31, 48 h; procedure, shortened: as §3
A549 = test: Growth inhibition of human A549 cells after 48 hrs by sulforhodamine B assay; conditions: A549, 48 h; procedure, shortened: as §1
UACC-257 = test: Growth inhibition of human UACC257 cells after 48 hrs by sulforhodamine B assay; conditions: UACC-257, 48 h; procedure, shortened: as §3
786-0 = test: Growth inhibition of human 786-0 cells after 48 hrs by sulforhodamine B assay; conditions: 786-0, 48 h; procedure, shortened: as §1
SK-MEL-28 = test: Growth inhibition of human SK-MEL-28 cells after 48 hrs by sulforhodamine B assay; conditions: SK-MEL-28, 48 h; procedure, shortened: as §3
[3] = Cytotoxicity against human CNS cancer cells after 48 hrs by sulforhodamine B assay; conditions: Cancer cell lines; procedure, shortened: as §2
[4] = Cytotoxicity against human prostate cancer cells after 48 hrs by sulforhodamine B assay; conditions: Cancer cell lines; procedure, shortened: as §2
[5] = Cytotoxicity against human lung cancer cells after 48 hrs by sulforhodamine B assay; conditions: Cancer cell lines; procedure, shortened: as §2
HL-60(TB) = test: Growth inhibition of human HL-60(TB) cells after 48 hrs by sulforhodamine B assay; conditions: HL-60, 48 h
Procedure, shortened: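 NCI 60-cell panel. Cells were preincubated 24 h at 37 °C in 5% CO2, then time-zero plates were TCA-fixed. Drugs were dissolved in DMSO and given at five concentrations (10-fold or half-log dilutions) for 48 h. Suspension cells were fixed with TCA (16% final), stained with 0.4% SRB and read at 515 nm. GI50 is the concentration giving 50% decrease in net growth, taken from log concentration–growth curves.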

CCRF-CEM = test: Growth inhibition of human CCRF-CEM cells after 48 hrs by sulforhodamine B assay; procedure, shortened: as §1
SN12C = test: Growth inhibition of human SN12C cells after 48 hrs by sulforhodamine B assay; procedure, shortened: as §3
UACC-62 = test: Growth inhibition of human UACC62 cells after 48 hrs by sulforhodamine B assay; conditions: UACC-62, 48 h; procedure, shortened: as §3
IGROV-1 = test: Growth inhibition of human IGROV1 cells after 48 hrs by sulforhodamine B assay; conditions: IGROV-1, 48 h; procedure, shortened: as §1
[6] = Cytotoxicity against human breast cancer cells after 48 hrs by sulforhodamine B assay; conditions: Cancer cell lines; procedure, shortened: as §2
M14 = test: Growth inhibition of human M14 cells after 48 hrs by sulforhodamine B assay; conditions: M14, 48 h; procedure, shortened: as §1
OVCAR-3 = test: Growth inhibition of human OVCAR-3 cells after 48 hrs by sulforhodamine B assay; conditions: OVCAR-3, 48 h; procedure, shortened: as §1
MDA-MB-435 = test: Growth inhibition of human MDA-MB-435 cells after 48 hrs by sulforhodamine B assay; conditions: MDA-MB-435, 48 h; procedure, shortened: as §1
[7] = Cytotoxicity against human colon cancer cells after 48 hrs by sulforhodamine B assay; conditions: Cancer cell lines; procedure, shortened: as §2
LOX IMVI = test: Growth inhibition of human LOXIMVI cells after 48 hrs by sulforhodamine B assay; procedure, shortened: as §1
HOP-92 = test: Growth inhibition of human HOP92 cells after 48 hrs by sulforhodamine B assay; conditions: HOP-92, 48 h; procedure, shortened: as §1
SF-268 = test: Growth inhibition of human SF268 cells after 48 hrs by sulforhodamine B assay; conditions: SF-268, 48 h; procedure, shortened: as §1
NCI-H460 = test: Growth inhibition of human NCI-H460 cells after 48 hrs by sulforhodamine B assay; conditions: NCI-H460, 48 h; procedure, shortened: as §1
KM12 = test: Growth inhibition of human KM12 cells after 48 hrs by sulforhodamine B assay; conditions: KM12, 48 h; procedure, shortened: as §1
MCF7 = test: Growth inhibition of human MCF7 cells after 48 hrs by sulforhodamine B assay; conditions: MCF7, 48 h; procedure, shortened: as §1
HCT-116 = test: Growth inhibition of human HCT116 cells after 48 hrs by sulforhodamine B assay; conditions: HCT-116, 48 h; procedure, shortened: as §1
SW-620 = test: Growth inhibition of human SW620 cells after 48 hrs by sulforhodamine B assay; conditions: SW-620, 48 h; procedure, shortened: as §3

For `O=C(c1nn(-c2ccc(Cl)cc2)cc1O)n1nc(-c2ccco2)cc1C(F)(F)F`, the GI50 (MDA-MB-468) was 4.66 µM, the GI50 [1] was 4.14 µM and the TGI [1] was 63.7 µM. For the same molecule, the CC50 [1] was 89.4 µM, the GI50 (BT-549) was 1.14 µM and the GI50 (T47D) was 4.16 µM. It also gave a GI50 (HOP-62) of 1.98 µM, a GI50 (NCI/ADR-RES) of 1.6 µM and a GI50 [2] of 2.18 µM. It also gave a TGI [2] of 94.5 µM, a GI50 (SNB-19) of 4.37 µM and a GI50 (A498) of 8.71 µM. It also gave a GI50 (EKVX) of 1.99 µM, a GI50 (OVCAR-5) of 2.6 µM and a GI50 (HT-29) of 4.56 µM. It also gave a GI50 (UO-31) of 3.84 µM, a GI50 (A549) of 7.23 µM and a GI50 (UACC-257) of 2.67 µM. It also gave a GI50 (786-0) of 6.6 µM, a GI50 (SK-MEL-28) of 9.22 µM and a GI50 [3] of 2.99 µM. It also gave a TGI [3] of 90.5 µM, a GI50 [4] of 18.4 µM and a GI50 [5] of 3.19 µM. It also gave a TGI [5] of 78.9 µM, a GI50 (HL-60(TB)) of 2.42 µM and a GI50 (CCRF-CEM) of 0.69 µM. It also gave a GI50 (SN12C) of 5.18 µM, a GI50 (UACC-62) of 2.16 µM and a GI50 (IGROV-1) of 0.92 µM. It also gave a GI50 [6] of 3.07 µM, a TGI [6] of 77 µM and a GI50 (M14) of 4.28 µM. It also gave a GI50 (OVCAR-3) of 1.72 µM, a GI50 (MDA-MB-435) of 1.97 µM and a GI50 [7] of 4.59 µM. It also gave a TGI [7] of 88.5 µM, a GI50 (LOX IMVI) of 2.37 µM and a GI50 (HOP-92) of 4.9 µM. For the same molecule, the GI50 (SF-268) was 3.63 µM, the GI50 (NCI-H460) was 0.78 µM and the GI50 (KM12) was 5.88 µM. The GI50 (MCF7) was 3.51 µM, the GI50 (HCT-116) was 2 µM and the GI50 (SW-620) was 4.75 µM.
Molecule `N#Cc1cnn(C(=O)c2nn(-c3ccc(Cl)cc3)cc2O)c1N` has a GI50 (MDA-MB-468) of 0.95 µM, a GI50 [1] of 0.46 µM and a TGI [1] of 11.9 µM. The CC50 [1] was 65 µM, the GI50 (BT-549) was 0.29 µM and the GI50 (T47D) was 0.3 µM. It also gave a GI50 (HOP-62) of 0.34 µM, a GI50 (NCI/ADR-RES) of 0.37 µM and a GI50 [2] of 0.5 µM. For the same molecule, the LC50 (50% lethal concentration) [2] was 88.5 µM, the TGI [2] was 19.6 µM and the GI50 (SNB-19) was 0.45 µM. The GI50 (A498) was 0.17 µM, the GI50 (EKVX) was 0.38 µM and the GI50 (OVCAR-5) was 0.64 µM. The GI50 (HT-29) was 1.19 µM, the GI50 (UO-31) was 0.3 µM and the GI50 (A549) was 0.2 µM. The GI50 (UACC-257) was 0.56 µM, the GI50 (786-0) was 0.66 µM and the GI50 (SK-MEL-28) was 0.63 µM. The GI50 [3] was 0.32 µM, the LC50 [3] was 74.7 µM and the TGI [3] was 23.1 µM. It also gave a GI50 [4] of 0.45 µM, a TGI [4] of 13.4 µM and a GI50 [5] of 0.32 µM. For the same molecule, the LC50 (concentration causing 50% net cell kill) [5] was 69.4 µM, the TGI [5] was 10.8 µM and the GI50 (HL-60(TB)) was 0.33 µM. The GI50 (CCRF-CEM) was 0.28 µM, the GI50 (SN12C) was 0.35 µM and the GI50 (UACC-62) was 0.3 µM. It also gave a GI50 (IGROV-1) of 0.36 µM, a GI50 [6] of 0.43 µM and an LC50 [6] of 64.3 µM. For the same molecule, the TGI [6] was 14.4 µM, the GI50 (M14) was 0.48 µM and the GI50 (OVCAR-3) was 0.55 µM. For the same molecule, the GI50 (MDA-MB-435) was 0.29 µM, the GI50 [7] was 0.61 µM and the TGI [7] was 12.6 µM. For the same molecule, the CC50 ([7]; read-out: LC50 (the source's name)) was 64.3 µM, the GI50 (LOX IMVI) was 0.44 µM and the GI50 (HOP-92) was 0.4 µM. It also gave a GI50 (SF-268) of 0.46 µM, a GI50 (NCI-H460) of 0.19 µM and a GI50 (KM12) of 0.38 µM. For the same molecule, the GI50 (MCF7) was 0.36 µM, the GI50 (HCT-116) was 0.26 µM and the GI50 (SW-620) was 0.52 µM.

From ChEMBL document CHEMBL1156332, “Polysubstituted pyrazoles, part 6. Synthesis of some 1-(4-chlorophenyl)-4-hydroxy-1H-pyrazol-3-carbonyl derivatives linked to nitrogenous heterocyclic ring systems as potential antitumor agents” (2010)
